Source: ChEMBL document CHEMBL1212735, “Metronidazole resistance in Prevotella spp. and description of a new nim gene in Prevotella baroniae” (2010)
≈ marks a conversion by molar mass, not a printed value.

Assays:
Format in all cases: functional
Prevotella nanceiensis [1] = experiment: Antimicrobial activity against Prevotella nanceiensis LBN 297 deficient in nim gene assessed as inhibition of growth at 48 hrs by agar dilution method; conditions: Hoylesella nanceiensis, LBN 297, 48 h
Method in brief: (§1)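 Metronidazole MIC by agar dilution (CLSI M11-A7) on brucella agar with 5% sheep blood, hemin and vitamin K1. Plates were read after 48 h at 35°C under anaerobic conditions. Susceptible was MIC ≤ 4 μg/ml and resistant MIC ≥ 8 μg/ml (EUCAST). B. fragilis ATCC 25285T and B. thetaiotaomicron ATCC 29741 were run as controls. Duplicate assays.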

Prevotella bivia [2] = experiment: Antimicrobial activity against slow growing colonies of Prevotella bivia LBN 339 deficient in nim gene assessed as inhibition of growth at 48 hrs by agar dilution method; conditions: LBN 339, 48 h
Method in brief: (§2)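 Slowly growing colonies inside the Etest inhibition zone, seen after prolonged incubation (an additional 72 h after the 48 h reading), were subcultured without antibiotic. They were then retested for metronidazole MIC by agar dilution on supplemented brucella blood agar under anaerobic conditions.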

Prevotella bivia [3] = experiment: Antimicrobial activity against slow growing colonies of Prevotella bivia LBN 467 deficient in nim gene assessed as inhibition of growth at 48 hrs by agar dilution method; conditions: LBN 467, 48 h
Method in brief: (§3)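 Metronidazole MIC by agar dilution per CLSI M11-A7 on brucella agar with 5% sheep blood, hemin and vitamin K1. Plates incubated anaerobically at 35°C and read at 48 h, with a second reading after a further 72 h. B. fragilis ATCC 25285T and B. thetaiotaomicron ATCC 29741 served as controls. Done in duplicate; EUCAST breakpoints applied (S ≤4, R ≥8 μg/ml).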

Prevotella baroniae [4] = experiment: Antimicrobial activity against Prevotella baroniae DSM 16972T expressing nimI gene assessed as inhibition of growth after three consecutive subcultures on compound free medium by agar dilution method; conditions: Segatella baroniae
Method in brief: (§4)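 Stability of induced resistance: metronidazole-selected isolates were subcultured three consecutive times on drug-free brucella blood agar (5% sheep blood, hemin, vitamin K1) under anaerobic conditions, then MIC was redetermined by CLSI agar dilution. Resistance was called stable if the MIC held within ±1 dilution. Duplicate experiments.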

Prevotella bivia [5] = experiment: Antimicrobial activity against slow growing colonies of Prevotella bivia LBN 371 deficient in nim gene assessed as inhibition of growth at 48 hrs by agar dilution method; conditions: LBN 371, 48 h; method in brief: as §3
Prevotella baroniae [6] = experiment: Antimicrobial activity against Prevotella baroniae DSM 16972T expressing nim gene assessed as inhibition of growth at 48 hrs by agar dilution method; conditions: Segatella baroniae; method in brief: as §1
Prevotella bivia [7] = experiment: Antimicrobial activity against Prevotella bivia LBN 336 deficient in nim gene assessed as inhibition of growth at 48 hrs by agar dilution method; conditions: LBN 336, 48 h; method in brief: as §1
Prevotella nanceiensis [8] = experiment: Antimicrobial activity against Prevotella nanceiensis LBN 293b deficient in nimI gene assessed as inhibition of growth after several passages on plates containing increasing concentration of compound by agar dilution method; conditions: Hoylesella nanceiensis
Method in brief: (§5)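 Induction of metronidazole resistance: bacterial suspensions inoculated onto brucella blood agar (5% sheep blood, hemin, vitamin K1) containing metronidazole at increasing concentrations, grown anaerobically at 37°C. Colonies growing at the highest concentration were retested for MIC by CLSI agar dilution on the same agar. Duplicate experiments.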

Prevotella bivia [9] = experiment: Antimicrobial activity against slow growing colonies of Prevotella bivia LBP 4 deficient in nim gene assessed as inhibition of growth at 48 hrs by agar dilution method; conditions: LBP 4, 48 h; method in brief: as §3
Prevotella bivia [10] = experiment: Antimicrobial activity against Prevotella bivia LBN 332 deficient in nim gene assessed as inhibition of growth at 48 hrs by agar dilution method; conditions: LBN 332, 48 h; method in brief: as §1
Prevotella baroniae [11] = experiment: Antimicrobial activity against Prevotella baroniae LBN 432 expressing nimI gene assessed as inhibition of growth after several passages on plates containing increasing concentration of compound by agar dilution method; conditions: Segatella baroniae; method in brief: as §5
Prevotella bivia [12] = experiment: Antimicrobial activity against Prevotella bivia LBP 65 deficient in nim gene assessed as inhibition of growth at 48 hrs by agar dilution method; conditions: LBP 65, 48 h; method in brief: as §1
Prevotella nanceiensis [13] = experiment: Antimicrobial activity against Prevotella nanceiensis LBP 66 deficient in nim gene assessed as inhibition of growth at 48 hrs by agar dilution method; conditions: Hoylesella nanceiensis, LBP 66, 48 h; method in brief: as §1
Prevotella bivia [14] = experiment: Antimicrobial activity against Prevotella bivia LBN 371 deficient in nim gene assessed as inhibition of growth at 48 hrs by agar dilution method; conditions: LBN 371, 48 h; method in brief: as §1
Bacteroides fragilis = experiment: Antimicrobial activity against Bacteroides fragilis ATCC 25285T deficient in nimI gene assessed as inhibition of growth after several passages on plates containing increasing concentration of compound by agar dilution method; method in brief: as §5
Prevotella baroniae [15] = experiment: Antimicrobial activity against Prevotella baroniae LBN 430 expressing nim gene assessed as inhibition of growth at 48 hrs by agar dilution method; conditions: Segatella baroniae, LBN 430, 48 h; method in brief: as §1
Prevotella baroniae [16] = experiment: Antimicrobial activity against Prevotella baroniae LBP 19 expressing nim gene assessed as inhibition of growth at 48 hrs by agar dilution method; conditions: Segatella baroniae, LBP 19, 48 h; method in brief: as §1
Prevotella bivia [17] = experiment: Antimicrobial activity against slow growing colonies of Prevotella bivia LBN 343 deficient in nim gene assessed as inhibition of growth at 48 hrs by agar dilution method; conditions: LBN 343, 48 h; method in brief: as §2
Prevotella bivia [18] = experiment: Antimicrobial activity against slow growing colonies of Prevotella bivia LBP 38 deficient in nim gene assessed as inhibition of growth at 48 hrs by agar dilution method; conditions: LBP 38, 48 h; method in brief: as §3
Prevotella bivia [19] = experiment: Antimicrobial activity against Prevotella bivia LBN 365 deficient in nim gene assessed as inhibition of growth at 48 hrs by agar dilution method; conditions: LBN 365, 48 h; method in brief: as §1
Prevotella nanceiensis [20] = experiment: Antimicrobial activity against slow growing colonies of Prevotella nanceiensis LBN 298 deficient in nim gene assessed as inhibition of growth at 48 hrs by agar dilution method; conditions: Hoylesella nanceiensis, LBN 298, 48 h; method in brief: as §3
Prevotella baroniae [21] = experiment: Antimicrobial activity against Prevotella baroniae LBN 430 expressing nimI gene assessed as inhibition of growth after three consecutive subcultures on compound free medium by agar dilution method; conditions: Segatella baroniae; method in brief: as §4
Prevotella baroniae [22] = experiment: Antimicrobial activity against Prevotella baroniae LBP19 expressing nimI gene assessed as inhibition of growth after several passages on plates containing increasing concentration of compound by agar dilution method; conditions: Segatella baroniae; method in brief: as §5
Prevotella buccae = experiment: Antimicrobial activity against Prevotella buccae LBN 465 deficient in nimI gene assessed as inhibition of growth after several passages on plates containing increasing concentration of compound by agar dilution method; conditions: Segatella buccae; method in brief: as §5
Prevotella bivia [23] = experiment: Antimicrobial activity against Prevotella bivia LBN 445 deficient in nim gene assessed as inhibition of growth at 48 hrs by agar dilution method; conditions: LBN 445, 48 h
Method in brief: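 Agar dilution MIC on brucella agar with 5% sheep blood, hemin and vitamin K1, following CLSI M11-A7. Plates read after 48 h at 35°C under anaerobic conditions, with B. fragilis ATCC 25285T and B. thetaiotaomicron ATCC 29741 as controls. Assays in duplicate. Isolates kept at −80°C in brucella broth with 15% glycerol. Interpretation used EUCAST breakpoints (S ≤4, R ≥8 μg/ml).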

Prevotella baroniae [24] = experiment: Antimicrobial activity against Prevotella baroniae LBP 9 expressing nim gene assessed as inhibition of growth at 48 hrs by agar dilution method; conditions: Segatella baroniae, LBP 9, 48 h; method in brief: as §1
Prevotella bivia [25] = experiment: Antimicrobial activity against slow growing colonies of Prevotella bivia LBN 445 deficient in nim gene assessed as inhibition of growth at 48 hrs by agar dilution method; conditions: LBN 445, 48 h; method in brief: as §3

Cc1ncc([N+](=O)[O-])n1CCO [METRONIDAZOLE]
MIC (Prevotella nanceiensis [1]): 2 mg/L (≈ 11.7 µM) | MIC (Prevotella bivia [2]): 16 mg/L (≈ 93.5 µM) | MIC (Prevotella bivia [3]): 32 mg/L (≈ 187 µM) | MIC (Prevotella baroniae [4]): 16 mg/L (≈ 93.5 µM) | MIC (Prevotella bivia [5]): 32 mg/L (≈ 187 µM) | MIC (Prevotella baroniae [6]): 2 mg/L (≈ 11.7 µM) | MIC (Prevotella bivia [7]): 2 mg/L (≈ 11.7 µM) | MIC (Prevotella nanceiensis [8]): 256 mg/L (≈ 1500 µM) | MIC (Prevotella bivia [9]): 32 mg/L (≈ 187 µM) | MIC (Prevotella bivia [10]): 4 mg/L (≈ 23.4 µM) | MIC (Prevotella baroniae [11]): 64 mg/L (≈ 374 µM) | MIC (Prevotella bivia [12]): 4 mg/L (≈ 23.4 µM) | MIC (Prevotella nanceiensis [13]): 2 mg/L (≈ 11.7 µM) | MIC (Prevotella bivia [14]): 4 mg/L (≈ 23.4 µM) | MIC (Bacteroides fragilis): 256 mg/L (≈ 1500 µM) | MIC (Prevotella baroniae [15]): 4 mg/L (≈ 23.4 µM) | MIC (Prevotella baroniae [16]): 1 mg/L (≈ 5.84 µM) | MIC (Prevotella bivia [17]): 16 mg/L (≈ 93.5 µM) | MIC (Prevotella bivia [18]): 8 mg/L (≈ 46.7 µM) | MIC (Prevotella bivia [19]): 4 mg/L (≈ 23.4 µM) | MIC (Prevotella nanceiensis [20]): 32 mg/L (≈ 187 µM) | MIC (Prevotella baroniae [21]): 128 mg/L (≈ 748 µM) | MIC (Prevotella baroniae [22]): 128 mg/L (≈ 748 µM) | MIC (Prevotella buccae): 128 mg/L (≈ 748 µM) | MIC (Prevotella bivia [23]): 0.5 mg/L (≈ 2.92 µM) | MIC (Prevotella baroniae [24]): 2 mg/L (≈ 11.7 µM) | MIC (Prevotella bivia [25]): 16 mg/L (≈ 93.5 µM)
